TAG inh = reduces triacylglycerol accumulation in H9c2 cells; 230,000 compounds, 0.66% hits; inhibition, % at 12.5 µM; Nile Red lipid (TAG) fluorescence; cells loaded with 200 µM oleic acid; AID 651582;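 active = pattern-corrected inhibition of lipid staining of at least 50% with the nuclear-stain viability signal not falling by more than 50%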;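 also: 0% = DMSO wells and 100% = triacsin C control wells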
A1 inh = inhibitors of the anti-apoptotic protein A1, read as caspase activation; 330,000 compounds, 0.066% hits; caspase activation, % (no concentration beside the values); MEF A1-2A-BIM cells, Caspase-Glo 3/7 luminescence, 3 h; percent of clofoctol response, vehicle zero;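 active = over half of replicate activation scores above 10%, or exactly half above 10 with the replicate mean above 10; inconclusive = replicate mean below 10 yet half the replicates above 10; inactive = over half of replicates below 10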
Vif inh = blocks HIV Vif function; HEK293T cells, Vif self-association by quenched fluorescence, imaging, 24 h; inhibition, % at 7.49 µM; 340,000 compounds, 0.35% hits; AID 602346; in the data active = inhibition above about 50%, passing the limit was not always enough; inconclusive = no clear call, values can overlap the other calls; inactive = below about 31%
SR-BI uptake up = enhances SR-BI lipid uptake from DiI-HDL | CHO ldlA[mSR-BI] cells, DiI-HDL uptake fluorescence, 3 h; 100 = double the neutral-control signal | activation, % at 12.5 µM | 320,000 compounds, 0.096% hits | AID 504775;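 active = mean replicate activation of at least 60% and every replicate at or above 60%; inconclusive = mean or all-replicate condition met, but not both; inactive = mean below 60% and not all replicates reaching 60%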;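 also: 0% = median plate neutral-control signal and 100% = twice that signal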
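Material: SR-BI-overexpressing, LDLR-lacking CHO cells; schedule: compound exposure 3 h, 37 °C; reagent: DiI-labelled HDL at 10 µg/mL final; technique: bottom-read fluorescence, 550/595 nm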
SR-BI HDL uptake = blocks mouse SR-BI lipid uptake from DiI-HDL; Q61009; ldlA[mSR-BI] CHO cells, DiI-HDL uptake fluorescence, 3 h; inhibition, % at 12.5 µM; 320,000 compounds, 0.96% hits; AID 488896;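 active = mean replicate inhibition of at least 70% and a set share of replicates each scoring 70 or more; inconclusive = meets just one of the two criteria; inactive = fails both criteria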;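 also: 0% = median of neutral control wells and 100% = median of positive control wells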
Target sequence (Q61009 whole entry, looked up): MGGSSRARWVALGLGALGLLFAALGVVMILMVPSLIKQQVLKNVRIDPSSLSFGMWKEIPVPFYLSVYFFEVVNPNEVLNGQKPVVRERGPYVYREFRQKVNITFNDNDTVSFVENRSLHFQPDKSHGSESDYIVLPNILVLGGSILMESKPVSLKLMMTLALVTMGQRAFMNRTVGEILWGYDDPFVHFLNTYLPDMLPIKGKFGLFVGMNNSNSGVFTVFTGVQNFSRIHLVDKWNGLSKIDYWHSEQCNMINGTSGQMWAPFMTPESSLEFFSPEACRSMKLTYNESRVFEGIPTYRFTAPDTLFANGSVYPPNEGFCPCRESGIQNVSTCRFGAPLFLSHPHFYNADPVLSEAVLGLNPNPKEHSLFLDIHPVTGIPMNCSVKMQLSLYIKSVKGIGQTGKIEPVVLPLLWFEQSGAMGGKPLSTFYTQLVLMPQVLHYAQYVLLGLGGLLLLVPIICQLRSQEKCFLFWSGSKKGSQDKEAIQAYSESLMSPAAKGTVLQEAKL
DiI quench = DiI fluorescence quenching in cell-free counter-screen; shares compounds with SR-BI HDL uptake; cell-free DiI-HDL fluorescence quenching, 30 min; AC50, µM (highest dose often 35 µM), without a hit: at the top dose activity change, negative = quenching; 470 compounds, 20% hits; AID 540326;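 active = quenching, a falling signal, with AC50 below a set limit tied to the top valid dose, actives reach about 32 µM in these data; inconclusive = no clear call, values can overlap the other calls; inactive = rising signal, and the rest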
* = called active by the depositor; ? = inconclusive; nt = no result shown. Compounds with a hit are over-represented: about 1.6% of the library has one in this group of screens.

SMILES | TAG inh | A1 inh | Vif inh | SR-BI uptake up | SR-BI HDL uptake | DiI quench
CN(c1ccc(C(=O)N2CCOCC2)cc1)S(=O)(=O)c1ccc(Cl)cc1 | -18 | 0 | -26 | -17 | 17 | nt
O=C(O)c1ccc(Cl)c(NCc2cccs2)c1 | 5 | 0 | 18 | 8 | -8 | nt
Cc1ccccc1CN1CCN(C(=O)c2ccc(S(=O)(=O)NCc3ccco3)cc2)CC1 | -4 | 0 | 26 | -64 | 64 | -2%
CCOc1ccc(C(=O)C(C)OC(=O)c2nc(Cl)ccc2Cl)cc1 (configuration not stated) | -2 | 0 | -3 | 0 | 0 | nt
COc1ccc(C2C3=C(CC(C)(C)CC3=O)N(C)C3=C2C(=O)CC(C)(C)C3)cc1OC | -10 | 1 | 0 | -9 | 9 | nt
O=C(Nc1cccc(-c2cn3c(n2)SCC3)c1)c1ccc2ccccc2n1 | -12 | -1 | -7 | -76 | 76* | -5%
COc1ccc(-c2csc(NCCc3nc4cc(Cl)c(N5CCCCC5)cc4n3CCOCCO)n2)cc1 | nt | 2 | nt | -83 | 83* | 13µM*
COc1ccc(CN2CCN(C(=O)c3ccc(S(=O)(=O)NCc4ccco4)cc3)CC2)cc1F | 17 | nt | -18 | -72 | ? | -2%
Cc1cc(C)nc(NC(=NCCc2c[nH]c3ccccc23)NC(=O)Nc2ccccc2)n1 | nt | 0 | -5 | -54 | 54 | nt
Cc1nn(C)cc1S(=O)(=O)Nc1ccc(F)c(F)c1 | -8 | 0 | -8 | 5 | -5 | nt
COc1ccc(OC[C@@H](O)CNC(=O)c2cccc3c2C(=O)c2ccc(-c4ccc(F)cc4OCc4ccccc4)cc2S3(=O)=O)cc1 | 38 | 0 | -1 | -80 | 80* | -19%
O=C(NCCc1ccccc1)C1CCN(C(=O)c2sccc2-n2cccc2)CC1 | -2 | -1 | -2 | -81 | 81* | -6%
COc1ccccc1CNC(=O)C1CCC(CNC(=O)[C@@H]2Cc3ccccc3CN2)CC1 (some centres not stated) | nt | 0 | -2 | -77 | 77* | -5%
O=C(Nc1ccccc1)NC1CC2CCC(C1)N2Cc1nnnn1Cc1ccc2c(c1)OCO2 (configuration not stated) | 34 | 0 | nt | -71 | ? | 1%
COc1ccc(C2/C=C\CN(S(=O)(=O)c3ccc4ccccc4c3)CC(=O)N2Cc2ccc(F)cc2)cc1 (configuration not stated) | 8 | 0 | -8 | -48 | 48 | 4%
Cc1c(Cc2ccccc2)c(=O)oc2cc(OCC(=O)N3CCC(C(N)=O)CC3)ccc12 | nt | 0 | -2 | -15 | 15 | nt
Clc1ccc(Cn2cccn2)cn1 | 11 | 1 | 9 | 25 | -25 | nt
CCn1c2ccccc2c2cc([N+](=O)[O-])ccc21 | -3 | 0 | 0 | -32 | 32 | nt
COc1ccc(C(=O)Nc2cccc(C(C)=O)c2)cc1OC | nt | -1 | nt | -37 | 37 | nt
O=C1C2CCCN2C(=O)N1CCCN1CCN(c2ccc([N+](=O)[O-])cc2)CC1 (configuration not stated) | 3 | 1 | -4 | -94 | 94* | -2%
Cc1cccc(N2CCN(C(=O)Cn3cccc3C(=O)c3ccccc3)CC2)c1C | 5 | 1 | -2 | -73 | 73* | -7%
COc1ccc(CCn2c(C)cc(C(=O)CSc3nc(N)cc(=O)[nH]3)c2C)cc1 | nt | nt | nt | -81 | 81* | 1%
COc1ccc(NC(=O)Nc2nnc(-c3ccccc3SCc3ccccc3)s2)cc1 | -10 | 0 | -10 | -101 | 101* | 3.2µM*
O=S(=O)(c1ccc(S(=O)(=O)N(Cc2ccccc2)Cc2ccco2)cc1)N1CCCC1 | nt | 0 | 17 | -4 | 4 | nt
O=C(NCc1ccccc1)c1cc(-n2cnnc2)ccc1Cl | -13 | -1 | 8 | -7 | 7 | nt
SMILES | TAG inh | A1 inh | Vif inh | SR-BI uptake up | SR-BI HDL uptake | DiI quench
Cc1ccc(NS(=O)(=O)c2ccc(C(=O)NNC(=O)c3ccccc3O)cc2)cc1 | -1 | 0 | -6 | -120 | 120* | 0.46µM*
COc1ccc(N2CC(C(=O)N3CCN(S(=O)(=O)c4ccc(F)c(F)c4)CC3)CC2=O)c(OC)c1 (configuration not stated) | 9 | nt | -4 | 4 | -4 | 6%
Cc1ccc2nc(-c3ccccc3)cc(C(=O)N3CCN(c4ccccc4O)CC3)c2c1 | -4 | 0 | 7 | -35 | 35 | -11%
Cc1cc(C)c2c(c1)NC(c1cc3c(cc1Br)OCO3)C1CC=CC21 (configuration not stated) | 17 | 0 | 0 | -70 | ? | -14%
COc1cc(NC(=O)C2CC(c3c(F)cccc3Cl)=NO2)c(OC)cc1Cl (configuration not stated) | -25 | 0 | -8 | -82 | 82* | 0%
CCCCn1nc2cc(C(=O)NC3CCCc4ccccc43)ccc2c1OCC (configuration not stated) | 14 | 0 | -10 | -80 | 80* | -3%
COc1cccc(-c2csc(N3CCN(C(=S)Nc4cccc(Cl)c4)CC3)n2)c1 | nt | 0 | 23 | -79 | 79* | -6%
S=c1[nH]nc(Cc2ccc(Cl)cc2)o1 | -12 | -1 | 0 | nt | nt | nt
CCOC(=O)N(C)c1c(CC)nc2c(OCc3ccc(S(C)(=O)=O)cc3)cccn12 | 10 | nt | 5 | nt | nt | nt
COc1ccc(C2=NS(=O)(=O)N(C)C(C(=O)Nc3ccc(C(C)=O)cc3)=C2)cc1OC | nt | 0 | -9 | -39 | 39 | nt
Cc1ccc(S(=O)(=O)NCc2ccc(C(=O)NCCc3ccc(S(N)(=O)=O)cc3)cc2)cc1 | nt | 0 | -7 | -92 | 92* | 5%
C[C@H](CO)N1C[C@H](C)[C@@H](CN(C)C(=O)Nc2ccc(F)cc2)Oc2cc(Br)ccc2S1(=O)=O | 14 | nt | 0 | nt | nt | nt
COc1ccc(C(C(=O)NC(C)(C)C)N(CCO)C(=O)CCC(=O)Nc2cc(C)on2)cc1 (configuration not stated) | nt | 3 | 11 | nt | nt | nt
CCN1Cc2cc(OC)ccc2-c2ccccc2S1(=O)=O | 4 | nt | nt | -28 | 28 | nt
COc1ccccc1Nc1nc(-c2c(C)[nH]c3ccccc23)cs1 | nt | -1 | -3 | -72 | 72* | 5.6µM*
COc1cc(-c2nnn(Cc3ccccc3C)n2)cc(OC)c1OC | nt | 0 | -4 | -101 | 101* | 2%
Cn1c(CCN2CCN(c3ccccn3)CC2)nc2cc(NS(=O)(=O)c3ccc(Cl)cc3)ccc21 | nt | 0 | -2 | -73 | 73* | -2%
